Experimental data of several laboratories.
Protocols differ between the studies behind these lines.
Cell line: HeLa
Observed: cell growth or viability

SMILES	method	time	IC50
COc1cc(C)cc2oc(-c3ccc(Br)cc3)cc(=O)c12	MTT	48 h	> 100 µM
COc1cccc2c1C(=O)c1c(O)c3c(c(O)c1C2=O)C[C@@](O)(C(=O)CO)C[C@@H]3O[C@H]1C[C@H](N)[C@H](O)[C@H](C)O1	MTT	72 h	3.62 µM
C(C#CC1CC1)#CC1CC1	MTT	24 h	14.5 µg/mL
NCCCOc1cc(NC(=O)c2cc(Cl)cc(C(=O)Nc3cc(OCCCN)c4ccccc4n3)n2)nc2ccccc12	ATP luminescence	72 h	0.7 µM
COc1ccnc(-c2cc(OC)ccn2)c1	MTT	48 h	> 50 µM
CC1(C)SC2C(NC(=O)C(NC(=O)C3=C(O)C(Cc4ccc(O)cc4)NC3=O)c3ccccc3)C(=O)N2C1C(=O)O (stereo not shown)	ATP luminescence	48 h	93.5 µg/mL
NCCCOc1cc(NC(=O)c2cc(OCCN)cc(C(=O)Nc3cc(OCCCN)c4ccccc4n3)n2)nc2ccccc12	ATP luminescence	72 h	13.7 µM
COc1ccc(OC)c(-c2c(C(=O)c3cc(OC)c(OC)c(OC)c3)sc3ccccc23)c1	MTT	72 h	> 10 µM
COc1ccc(-c2cc(=O)c3c(OC)cc(C)c(-c4c(C)cc(OC)c5c(=O)cc(-c6ccc(OC)cc6)oc45)c3o2)cc1	MTT	48 h	41.4 µM
CC(=O)O[C@H](C)C(=O)CCCCCCC(=O)Nc1ccccc1	XTT	–	> 50 µM
CC(C)(C)Oc1ccc(CC2NC(=O)C(C(=O)NC(C(=O)NC3C(=O)N4C3SC(C)(C)C4C(=O)O)c3ccccc3)=C2O)cc1 (stereo not shown)	ATP luminescence	48 h	59.3 µg/mL
O=C(CCc1cccc2c1B(O)OC2)Nc1ccc(-c2ccccc2)cc1	ATP luminescence	72 h	> 31.6 µM
COc1ccccc1C(=O)c1cc2c(-c3ccccc3)c(OC)ccc2o1	–	–	> 50 µM
C#CCOc1cc(C(=O)Nc2cc(OCCN)c3ccccc3n2)nc(C(=O)Nc2cc(OCCN)c3ccccc3n2)c1	ATP luminescence	72 h	5.2 µM
CCCC#CC#CCCC	MTT	24 h	105 µg/mL
COc1cc(OC)c2c(=O)cc(-c3ccccc3)oc2c1	MTT	48 h	73.7 µM
COc1cccc(C(=O)c2cc3c(-c4ccccc4)c(OC)ccc3o2)c1	–	–	5.4 µM
c1ccc(-c2ccccn2)nc1	MTT	48 h	> 50 µM
COc1cc(C)c(-c2c(C)cc(OC)c3c(=O)cc(-c4cccc(Br)c4)oc23)c2oc(-c3cccc(Br)c3)cc(=O)c12	MTT	48 h	> 100 µM
CC1NC(=O)C(C(=O)NC(C(=O)NC2C(=O)N3C2SC(C)(C)C3C(=O)O)c2ccccc2)=C1O (stereo not shown)	ATP luminescence	48 h	106 µg/mL
COC(=O)CN=c1scc(-c2ccccc2)n1-c1ccc(Cl)cc1	MTT	72 h	17 µM
COc1cc(C)cc2oc(-c3ccccc3)cc(=O)c12	MTT	48 h	82.5 µM
